Screening results (PubChem)
Hits are enriched below; roughly 2.9% of the tested compounds scored in any of these assays.
PolyA inh = inhibitors of polyadenylation in S. cerevisiae; S. cerevisiae SKY197-pL101 polyadenylation reporter, beta-gal luminescence; efflux-impaired pdr1/pdr3 knockout yeast; score 100 = 6 SD above DMSO; activity score, % at 12 µM; hit rate 0.02% among 300,000; AID 1875;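 active = lowest replicate activity score at least 50, where 100 means six control SD above control mean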;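 also: yeast exposed to compound for 9 h at 30 °C; higher score means more reporter readthrough which indicates perturbed polyadenylation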
NALP3 yeast inh = NALP3 inhibition in yeast | AID 2825 | Yeast reconstituted NLRP3/ASC/caspase-1, beta-gal luminescence, 24 h | inhibition, % at 10 µM | hit rate 0.39% among 330,000;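 active = inhibition of 50% or more; inactive = inhibition below 50%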
IMP-1 inh = inhibitors of Pseudomonas aeruginosa IMP-1 metallo-beta-lactamase | AID 1556 | inhibition, % at 5.6 µM | purified IMP-1, nitrocefin hydrolysis, epi-absorbance fluorescence | hit rate 0.45% among 290,000;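 active = inhibition above the mean plus 3 SD of all compounds in the same screening run, cut at about 4.5% in these data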
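System: Purified IMP-1 | Read-out basis: Percent enzyme inhibition | Controls: IMP-1 with DMSO as 0%, enzyme-free DMSO as 100% | Replicates: One well per compound | Doses: 5.6 µM nominal single concentration | Detection: Epi-absorbance fluorescence, 480 nm excitation, 530 nm emission | Incubation: 25 °C, 15 min preincubation, 25 min reaction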
NALP1 inh = NALP1 inhibition | S. cerevisiae NALP1/ASC/caspase-1 growth, X-gal OD620, 72 h | hit rate 0.61% among 280,000 | AID 2071 | inhibition, % at 10 µM; in the data active = inhibition mostly above about 24%, no sharp cut-off; inactive = mostly below about 32%
VIM-2 inhibitor = blocks Pseudomonas aeruginosa VIM-2 metallo-beta-lactamase | purified VIM-2, nitrocefin hydrolysis, epi-absorbance fluorescence | inhibition, % at 5.6 µM | hit rate 0.89% among 290,000;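 active = inhibition above the mean of all tested compounds plus 3 SD, cutoff set per screening run, cut at about 7.5% in these data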;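 also: red hydrolysis product quenches plate fluorescence so inhibitors raise well fluorescence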
SUMO Mot1 rescue = inhibitors of SUMOylation pathway: yeast Mot1-301 growth rescue. S. cerevisiae Mot1-301 growth rescue, ATP luminescence, 38.5C; percent above DMSO median, 100 means doubled. growth rescue, % at 18.8 µM. hit rate 1% among 320,000. AID 2716;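 active = every valid replicate shows activation above 250% relative to neutral control wells; inactive = the rest, any valid replicate at or below 250%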
Yeast Mot1 SUMO = yeast SUMO pathway inhibition in dose response | shares compounds with SUMO Mot1 rescue | S. cerevisiae Mot1-301 galactose growth, ATP luminescence, 24 h; -100 = growth of slx-deleted rescue strain | growth activity, percent, % at 42 µM | 2,300 tested, under 10 active;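 active = Signal drops as the depositor expects, and the fitted half-maximal dose is no more than ten times the top valid tested dose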;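 also: more negative values mean stronger growth rescue toward the control strain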
Hits are given with their value; 0 = inactive; ? = inconclusive; - = no result given; + = active, no number.

SMILES	PolyA inh	NALP3 yeast inh	IMP-1 inh	NALP1 inh	VIM-2 inhibitor	SUMO Mot1 rescue	Yeast Mot1 SUMO
N=C1SCC(=O)N1c1ncc(Cc2cccc(Cl)c2)s1	0	-	0	0	0	-	-
CC1C(=O)CC(c2ccccc2)NC1c1ccccc1 (stereo unspecified)	0	0	0	0	0	789	0
CCOC(=O)Cc1csc(NC(=O)NC2(C(F)(F)F)Oc3ccccc3O2)n1	0	0	0	0	0	770	0
COCCn1c(SCC(=O)N2CCCC2)nnc1-c1ccoc1C	0	0	0	0	0	+	0
CC(C)Oc1ccc(C(=O)NCC(=O)N2CCN(S(=O)(=O)/C=C/c3ccccc3)CC2)cc1	-	0	-	-	-	-	-
CCN1CCN(C(=O)c2ccc3nc(-c4ccccc4)c(-c4ccccc4)nc3c2)CC1	0	0	0	0	0	474.1	0
COc1ccc(/C=N/n2c(SC)nnc2-c2ccccc2)cc1C	0	0	0	0	0	-	-
CCOC(=O)N1CCC(NS(=O)(=O)c2ccc(C)c(Cl)c2)CC1	0	0	0	0	0	559.3	0
O=C(Nc1ccc(Cl)cc1)C1=Cc2ccccc2OC1	0	0	0	0	0	594	0
Clc1ccc(CN2CCC(Cc3ccccc3)CC2)cc1	0	0	0	0	0	0	-
NS(=O)(=O)c1cccc(NC(=O)CSc2nnnn2-c2ccccc2)c1	0	0	0	-	0	375	0
O=C1C=CN2CCOCC2C1 (stereo unspecified)	-	0	-	-	-	0	-
COc1ccccc1/C=C/C(=O)NC(=S)Nc1ccccn1	?	0	0	0	0	0	-
C=CCn1c(SCC(=O)N2CCCC2)nc2c([nH]c3ccccc32)c1=O	0	0	0	0	0	0	-
Cc1c(=O)n(OCc2ccccn2)c2ccccc2[n+]1[O-]	0	0	0	0	0	946	0
CCNC(=O)COc1ccc(S(=O)(=O)Nc2ccccc2)cc1	0	0	0	0	0	798	0
CC1=C(C(=O)OCC2CCCO2)C(c2cccc(O)c2)NC(=O)N1 (stereo unspecified)	?	0	0	0	0	0	-
NC(=O)C1CCCN(C(=S)Nc2cccc3ccccc23)C1 (stereo unspecified)	0	0	0	0	0	908.8	0
COC(=O)c1cc2c(s1)-c1ccc(OC)cc1CC2	0	0	0	0	0	477	0
CCCCn1c(N)c(N(CC(C)C)C(=O)CSCC(=O)Nc2cccc(C)c2)c(=O)[nH]c1=O	0	0	-	-	-	366	0
Cc1ccc(-c2cc(C(=O)O)c3ccccc3n2)s1	0	0	0	0	0	891.1	0
COc1cc(/C=N/NC(=O)c2nnn(-c3nonc3N)c2C(C)C)ccc1OCc1ccc(F)cc1	0	0	0	0	0	0	-
CC(=O)c1ccc(Oc2cc(C)nc(N3CCOCC3)n2)cc1	0	0	0	0	0	436	0
CCC(=O)N(Cc1ccc2c(c1)OCO2)Cc1cc2cc(OC)ccc2[nH]c1=O	0	0	0	0	0	375.6	0
CC1(c2nnc(-c3cccc(Cl)c3)o2)CC(c2ccccc2Br)=NO1 (stereo unspecified)	0	0	0	0	0	0	-
SMILES	PolyA inh	NALP3 yeast inh	IMP-1 inh	NALP1 inh	VIM-2 inhibitor	SUMO Mot1 rescue	Yeast Mot1 SUMO
COCC(=O)n1nc(-c2ccc(C)cc2)nc1NCc1ccc(F)cc1	-	-	0	0	0	-	-
CNC(=O)c1ccccc1NC(=O)c1ccco1	0	0	0	0	0	0	-
O=C(Cc1cccs1)Nc1nnc(-c2ccncc2)s1	0	0	0	0	0	+	0
O=S(=O)(NCC1CCCO1)c1cc(Cl)ccc1Br (stereo unspecified)	0	0	0	0	0	467	0
NC(=O)NC(=O)CSc1nc(C2CCCCC2)n(-c2ccccc2)n1	0	0	0	0	0	685	0
CCOC(=O)N1CCN(S(=O)(=O)c2ccc(Br)s2)CC1	0	0	0	0	0	365.0	0
CCNc1cc(=O)n(C)c(=O)n1C	0	0	0	0	0	0	-
CCNc1ccc(S(=O)(=O)N(C)C)cc1NCC(=O)Nc1ccccc1Br	0	0	0	0	0	986.6	0
CC(C)(C)NC(=S)NCc1cccnc1	0	0	0	0	0	978	0
CCOC(=O)c1sc2ncn(C(CC)C(=O)OCC)c(=O)c2c1C (stereo unspecified)	0	0	0	0	0	592	0
CCCc1nc2c(nnn2Cc2ccccc2F)c(=O)[nH]1	0	0	0	0	0	386	0
COc1ccc2[nH]c(C(=O)O)c(CCC(=O)O)c2c1	0	0	0	0	0	0	-
CCN(Cc1cc2cc(OC)ccc2[nH]c1=O)C(=O)Cc1ccc(OC)cc1	0	0	0	0	0	0	-
Cc1ccc(C(C)C)c(OCC#CCN2CCOCC2)c1	0	0	0	0	0	0	-
Cc1ccc(C(C)C)cc1OCC(=O)Nc1ccc(-n2cnnn2)cc1	-	0	-	-	-	-	-
COc1ccc(C)cc1S(=O)(=O)N1c2ccc(C)cc2C2CN(C)CCC21 (stereo unspecified)	-	0	-	-	-	-	-
O=C(C(=O)N1CCCCCC1)c1c[nH]c2ccccc12	0	0	0	0	0	0	-
CCn1nnc(-c2ccccc2NC(=O)c2cnccn2)n1	0	0	0	-	0	407	0
CC(=O)N1c2ccc(S(=O)(=O)N3CCCC(C(=O)Nc4ccc(F)cc4)C3)cc2CC1C (stereo unspecified)	0	0	0	0	0	0	-
Cc1c(C(=O)N2CCN(CCc3ccccc3)CC2)oc2ccccc12	0	0	0	0	0	706.7	0
CC(C)(C)c1ccc(CN(Cc2ccccc2)C(c2ccccn2)c2nnnn2C(C)(C)C)cc1 (stereo unspecified)	0	0	0	0	0	505	0
Cc1ccc(OCCC(=O)NNC(=O)c2ccc(Br)cc2)cc1	-	0	-	-	-	0	-
Cc1ccc(-n2cc(C(=O)c3cc(Cl)ccc3O)cc(C#N)c2=O)cc1	0	0	0	0	0	0	-
COc1ccc(S(=O)(=O)NC(C)C(=O)NCc2ccccn2)cc1Cl (stereo unspecified)	0	0	0	0	0	385.8	0
COC(=O)C1=C(C(=O)OC)[C@@H]2N(C)c3ccc(OC)cc3[C@@]23C[C@@H](C(=O)OC)N(C(=O)c2cc(C)oc2C)C3=N1	0	0	-	-	-	0	-
